Test results: ChEMBL document CHEMBL1268915, “Optimization of a series of dipeptides with a P3 threonine residue as non-covalent inhibitors of the chymotrypsin-like activity of the human 20S proteasome” (Bioorg Med Chem Lett, 2010)
Activity calls are given as the source filed them. No cut-off for these calls is given here.

How the values were obtained:
[1] = Inhibition of chymotrypsin-like activity of human 20s proteasome beta-1 subunit in human erythrocyte assessed as hydrolysis of Ac-WLA-AMC fluorogenic substrate
[2] = Cytotoxicity against human Calu6 cells assessed as cellular ATP level after 72 hrs by luminescence-based ATPlite assay; format: cell-based, Calu-6; settings: read-out: LC50
Summary of the method: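 Calu6 cells, 2000 per well, incubated with compound for 72 h. Viability read as cellular ATP by luminescence (ATPlite). Values are means of at least three independent experiments.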

[3] = Inhibition of chymotrypsin-like activity of human 20s proteasome beta2 subunit in human erythrocyte assessed as hydrolysis of Ac-WLA-AMC fluorogenic substrate
[4] = biological target: T1, Calpain-1 catalytic subunit (Homo sapiens) (UniProt P07384); assay: Inhibition of human calpain 1 at 100 uM
T1 sequence (whole entry): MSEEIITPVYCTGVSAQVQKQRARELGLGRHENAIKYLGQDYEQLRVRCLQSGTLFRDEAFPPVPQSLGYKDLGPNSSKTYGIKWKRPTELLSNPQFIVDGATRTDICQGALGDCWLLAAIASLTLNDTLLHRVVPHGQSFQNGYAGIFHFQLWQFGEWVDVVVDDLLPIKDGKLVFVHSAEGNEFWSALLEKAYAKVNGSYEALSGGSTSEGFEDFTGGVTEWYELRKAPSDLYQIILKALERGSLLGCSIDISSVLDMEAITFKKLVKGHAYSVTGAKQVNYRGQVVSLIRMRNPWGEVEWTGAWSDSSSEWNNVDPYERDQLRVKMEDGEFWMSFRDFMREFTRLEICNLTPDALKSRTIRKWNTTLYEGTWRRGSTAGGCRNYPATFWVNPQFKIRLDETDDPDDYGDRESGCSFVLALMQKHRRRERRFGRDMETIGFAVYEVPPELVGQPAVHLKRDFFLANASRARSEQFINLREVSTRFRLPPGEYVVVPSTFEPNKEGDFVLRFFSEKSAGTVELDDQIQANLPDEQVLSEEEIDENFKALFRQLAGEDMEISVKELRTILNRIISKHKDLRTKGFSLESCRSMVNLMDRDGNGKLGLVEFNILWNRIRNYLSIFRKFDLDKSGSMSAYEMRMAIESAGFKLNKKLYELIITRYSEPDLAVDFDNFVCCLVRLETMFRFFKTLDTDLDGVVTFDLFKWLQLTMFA

[5] = biological target: Procathepsin L (Homo sapiens) (UniProt P07711); assay: Inhibition of human cathepsin L at 100uM
Sequence of Procathepsin L (Homo sapiens) (P07711 114-333 limits assumed): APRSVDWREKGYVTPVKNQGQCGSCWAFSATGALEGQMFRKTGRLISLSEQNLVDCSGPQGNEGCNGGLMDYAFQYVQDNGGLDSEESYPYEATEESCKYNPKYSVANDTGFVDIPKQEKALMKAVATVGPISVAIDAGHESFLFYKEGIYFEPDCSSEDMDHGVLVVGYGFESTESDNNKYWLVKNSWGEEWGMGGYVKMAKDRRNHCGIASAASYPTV

[6] = biological target: Cathepsin B (Homo sapiens) (UniProt P07858); assay: Inhibition of human cathepsin B at 100uM
Homo sapiens [7] = species: Homo sapiens; assay: Inhibition of human chymotrypsin at 100 uM
Homo sapiens [8] = species: Homo sapiens; assay: Inhibition of human elastase at 100 uM
[9] = Inhibition of chymotrypsin-like activity of human 20s proteasome beta5 subunit in human erythrocyte assessed as hydrolysis of Ac-WLA-AMC fluorogenic substrate
[10] = biological target: T2, Coagulation factor XII (Homo sapiens) (UniProt P00748); assay: Inhibition of human coagulation factor beta 12a at 100 uM
T2 sequence (whole entry): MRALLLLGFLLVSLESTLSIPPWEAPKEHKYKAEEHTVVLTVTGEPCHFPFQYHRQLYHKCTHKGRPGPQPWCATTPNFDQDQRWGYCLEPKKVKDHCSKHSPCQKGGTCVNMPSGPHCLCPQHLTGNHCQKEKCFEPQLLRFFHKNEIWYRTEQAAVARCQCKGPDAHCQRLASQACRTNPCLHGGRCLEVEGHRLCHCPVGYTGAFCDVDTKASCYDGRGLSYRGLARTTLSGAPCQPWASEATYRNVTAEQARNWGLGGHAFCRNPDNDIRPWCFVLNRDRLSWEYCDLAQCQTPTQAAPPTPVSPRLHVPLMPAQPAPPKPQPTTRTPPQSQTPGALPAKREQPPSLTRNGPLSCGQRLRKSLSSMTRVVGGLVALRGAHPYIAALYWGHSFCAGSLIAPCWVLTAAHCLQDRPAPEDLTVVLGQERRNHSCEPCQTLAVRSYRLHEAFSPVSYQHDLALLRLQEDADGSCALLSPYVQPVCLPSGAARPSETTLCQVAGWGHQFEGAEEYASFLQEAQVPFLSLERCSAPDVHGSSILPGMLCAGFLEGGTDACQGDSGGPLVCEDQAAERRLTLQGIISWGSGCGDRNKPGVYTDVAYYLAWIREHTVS

[11] = biological target: Tissue-type plasminogen activator (Homo sapiens) (UniProt P00750); assay: Inhibition of tissue plasminogen activator at 100 uM
Sequence of Tissue-type plasminogen activator (Homo sapiens) (P00750 36-562 limits assumed): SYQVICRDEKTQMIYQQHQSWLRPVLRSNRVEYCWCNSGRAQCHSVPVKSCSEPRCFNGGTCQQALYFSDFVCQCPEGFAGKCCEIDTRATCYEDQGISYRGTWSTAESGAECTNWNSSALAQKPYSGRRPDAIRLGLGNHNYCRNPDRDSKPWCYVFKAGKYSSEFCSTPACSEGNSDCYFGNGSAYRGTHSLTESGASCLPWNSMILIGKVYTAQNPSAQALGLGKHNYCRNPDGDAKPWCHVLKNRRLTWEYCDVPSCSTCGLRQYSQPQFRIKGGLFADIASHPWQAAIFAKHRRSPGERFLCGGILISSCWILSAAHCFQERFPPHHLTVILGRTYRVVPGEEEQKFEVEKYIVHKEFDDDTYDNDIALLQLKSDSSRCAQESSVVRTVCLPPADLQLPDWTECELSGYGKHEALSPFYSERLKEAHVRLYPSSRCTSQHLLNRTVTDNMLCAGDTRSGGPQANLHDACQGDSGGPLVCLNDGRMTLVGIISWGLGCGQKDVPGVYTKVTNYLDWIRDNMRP

[12] = biological target: Plasminogen (Homo sapiens) (UniProt P00747); assay: Inhibition of human plasmin at 100 uM
Sequence of Plasminogen (Homo sapiens) (P00747 97-580 limits assumed): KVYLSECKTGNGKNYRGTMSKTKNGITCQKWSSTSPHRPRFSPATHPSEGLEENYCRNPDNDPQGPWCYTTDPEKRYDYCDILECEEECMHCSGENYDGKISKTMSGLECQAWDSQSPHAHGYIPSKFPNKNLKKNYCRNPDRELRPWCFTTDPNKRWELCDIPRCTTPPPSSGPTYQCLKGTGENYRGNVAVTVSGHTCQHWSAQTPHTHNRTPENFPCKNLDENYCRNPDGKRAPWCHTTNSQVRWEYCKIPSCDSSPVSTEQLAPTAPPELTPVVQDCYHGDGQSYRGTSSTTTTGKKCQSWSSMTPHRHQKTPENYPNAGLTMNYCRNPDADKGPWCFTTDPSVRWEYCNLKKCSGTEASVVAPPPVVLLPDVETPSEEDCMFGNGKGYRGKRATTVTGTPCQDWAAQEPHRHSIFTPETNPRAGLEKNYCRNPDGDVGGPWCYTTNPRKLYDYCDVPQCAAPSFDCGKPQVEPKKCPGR
Sequence of Plasminogen (Homo sapiens) (P00747 581-810 limits assumed): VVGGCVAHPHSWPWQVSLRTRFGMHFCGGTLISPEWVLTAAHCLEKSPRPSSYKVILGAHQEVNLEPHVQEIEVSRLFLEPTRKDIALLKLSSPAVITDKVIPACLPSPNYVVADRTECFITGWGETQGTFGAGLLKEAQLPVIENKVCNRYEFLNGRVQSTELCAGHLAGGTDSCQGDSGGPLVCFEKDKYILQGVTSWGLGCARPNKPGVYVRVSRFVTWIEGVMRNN

[13] = (§1) Inhibition of TNF-alpha-induced NF-kappaB activation in human HEK293 cells after 3 hrs by luciferase reporter gene assay; format: cell-based; settings: HEK293, 3 h
Summary of the method: (§2)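 NF-κB-luciferase reporter in HEK293 cells (10,000 per well). Cells were pre-incubated with compound for 1 h, then stimulated with 10 ng/ml TNF-α for 3 h with compound still present. IC50 and percentage inhibition were reported as means of at least three independent experiments.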

HEK293 = assay: as §1; format: cell-based; design: concentration or dose not given beside the values; settings: dose or concentration not given here; summary of the method: as §2
[14] = biological target: Prothrombin (Homo sapiens) (UniProt P00734); assay: Inhibition of human thrombin at 100 uM
Trypsin (Homo sapiens) = Trypsin (Homo sapiens) (UniProt P07477+P07478+P35030); assay: Inhibition of human trypsin at 100 uM; format: protein assay

| Structure (SMILES) | IC50 [1] [nM] | CC50 at 72 h [2] [nM] | IC50 [3] [nM] | inhibition [4] | inhibition [5] | inhibition [6] | inhibition (Homo sapiens [7]) | inhibition (Homo sapiens [8]) | IC50 [9] [nM] | inhibition [10] | inhibition [11] | inhibition [12] | IC50 [13] [nM] | inhibition (HEK293) [%] | inhibition [14] | inhibition (Trypsin (Homo sapiens)) |
| --- | --- | --- | --- | --- | --- | --- | --- | --- | --- | --- | --- | --- | --- | --- | --- | --- |
| Cc1ccc(CNC(=O)[C@H](CCc2ccccc2)NC(=O)[C@@H](NC(=O)c2ccc(OCc3ccccc3)cc2)[C@@H](C)O)cc1 | > 20000 | 380 | > 20000 | Active | Active | Active | Active | Active | 20 | Active | Active | Active | 120 | 81 | Active | Active |
| COc1ccc2c(c1)CC(C(=O)N[C@H](C(=O)N[C@@H](CCc1ccccc1)C(=O)NCc1ccc(C)cc1)[C@@H](C)O)CC2 (stereo partly specified) | > 20000 | 2300 | > 20000 | Active | Active | Active | Active | Active | 20 | Active | Active | Active | 95 | 89 | Active | Active |
| Cc1ccc(CNC(=O)[C@H](CCc2ccccc2)NC(=O)[C@H](CCc2ccccc2)NC(=O)Cc2cccc(Oc3ccccc3)c2)cc1 | > 20000 | > 25000 | > 20000 | Active | Active | Active | Active | Active | 1100 | Active | Active | Active | > 50000 | 28 | Active | Active |
| Cc1ccc(CNC(=O)[C@H](CCc2ccccc2)NC(=O)[C@@H](NC(=O)C(=O)c2c[nH]c3ccccc23)[C@@H](C)O)cc1 | > 20000 | 136 | > 20000 | Active | Active | Active | Active | Active | 7.3 | Active | Active | Active | 90 | 100 | Active | Active |
| Cc1ccc(CNC(=O)[C@H](CCc2ccccc2)NC(=O)[C@@H](NCc2ccc(OCc3ccccc3)cc2)[C@@H](C)O)cc1 | > 20000 | 14000 | > 20000 | Active | Active | Active | Active | Active | 3100 | Active | Active | Active | > 50000 | 37 | Active | Active |
| Cc1ccc(CNC(=O)[C@H](CCc2ccccc2)NC(=O)[C@@H](NC(=O)C(C)(C)Oc2ccccc2Cl)[C@@H](C)O)cc1 | > 20000 | 1500 | > 20000 | Active | Active | Active | Active | Active | 75 | Active | Active | Active | 690 | 97 | Active | Active |
| C[C@@H](O)[C@H](NC(=O)c1ccc(OCc2ccccc2)cc1)C(=O)N[C@@H](CCc1ccccc1)C(=O)NCc1cccc(Cl)c1 | > 20000 | > 25000 | > 20000 | Active | Active | Active | Active | Active | 210 | Active | Active | Active | 15000 | 44 | Active | Active |
| COc1ccc2c(c1)C(CC(=O)N[C@H](C(=O)N[C@@H](CCc1ccccc1)C(=O)NCc1ccc(C)cc1)[C@@H](C)O)CC2=O (stereo partly specified) | > 20000 | 1200 | > 20000 | Active | Active | Active | Active | Active | 25 | Active | Active | Active | 320 | 89 | Active | Active |
| C[C@@H](O)[C@H](NC(=O)c1ccc(OCc2ccccc2)cc1)C(=O)N[C@@H](CCc1ccccc1)C(=O)N(C)Cc1ccccc1 | > 20000 | 6600 | > 20000 | Active | Active | Active | Active | Active | 9100 | Active | Active | Active | 4400 | 86 | Active | Active |
| CCNC(=O)[C@H](CCc1ccccc1)NC(=O)[C@@H](NC(=O)c1ccc(OCc2ccccc2)cc1)[C@@H](C)O | > 20000 | 5100 | > 20000 | Active | Active | Active | Active | Active | 440 | Active | Active | Active | 2600 | 98 | Active | Active |
| C[C@@H](O)[C@H](NC(=O)c1ccc(OCc2ccccc2)cc1)C(=O)N[C@@H](CCc1ccccc1)C(=O)NCc1ccccc1Cl | > 20000 | 290 | > 20000 | Active | Active | Active | Active | Active | 13 | Active | Active | Active | 29 | 87 | Active | Active |
